Measured values: ChEMBL document CHEMBL1149652, “Synthesis and structure-activity relationship study of cytotoxic germanicane- and lupane-type 3beta-O-monodesmosidic saponins starting from betulin” (Bioorg Med Chem, 2007)

What was measured:
A549 = assay: Cytotoxicity against human A549 cells assessed as cell viability after 48 hrs; assay type: functional, cell-based; conditions: A549, 48 h
In short: (§1)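 Cells from ATCC grown in MEM with Earle's salts, L-glutamine, 10% FBS, vitamins, essential amino acids, sodium pyruvate, penicillin/streptomycin, 37 °C, 5% CO2. Exponentially growing cells seeded at 5 × 10^3 per well, adhered 16 h, then exposed 48 h to increasing concentrations from DMSO stocks (final DMSO 0.5% v/v). Resazurin fluorescence read (ex 530/em 590 nm), blank-subtracted, expressed as survival versus control wells. IC50 given as mean ± standard deviation, three experiments in triplicate.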

DLD-1 = assay: Cytotoxicity against human DLD1 cells assessed as cell viability after 48 hrs; assay type: functional, cell-based; conditions: DLD-1, 48 h; in short: as §1
[1] = Cytotoxicity against human WS1 cells assessed as cell viability after 48 hrs; assay type: cell-based; conditions: WS1, 48 h; in short: as §1

C=C(C)[C@@H]1CC[C@]2(CO)CC[C@]3(C)[C@H](CC[C@@H]4[C@@]5(C)CC[C@H](O[C@H]6O[C@H](CO)[C@@H](O)[C@H](O)[C@@H]6O)C(C)(C)[C@@H]5CC[C@]43C)[C@@H]12
IC50 (A549): 7.3 µM | IC50 (DLD-1): 10.1 µM | IC50 [1]: 5.1 µM

C=C(C)[C@@H]1CC[C@]2(C(=O)O)CC[C@]3(C)[C@H](CC[C@@H]4[C@@]5(C)CC[C@H](O[C@@H]6O[C@H](CO)[C@@H](O)[C@H](O)[C@H]6O)C(C)(C)[C@@H]5CC[C@]43C)[C@@H]12
IC50 (A549): > 75 µM

C=C(C)[C@@H]1CC[C@]2(C(=O)O)CC[C@]3(C)[C@H](CC[C@@H]4[C@@]5(C)CC[C@H](O[C@H]6O[C@H](CO)[C@@H](O)[C@H](O)[C@@H]6O)C(C)(C)[C@@H]5CC[C@]43C)[C@@H]12
IC50 (A549): 34 µM | IC50 (DLD-1): 15 µM | IC50 [1]: 13 µM

CC1(C)CC[C@]23CC[C@]4(C)[C@H](CC[C@@H]5[C@@]6(C)CC[C@H](O[C@H]7OC[C@H](O)[C@H](O)[C@H]7O)C(C)(C)[C@@H]6CC[C@]54C)[C@H]2[C@@H]1OC3
IC50 (A549): > 75 µM | IC50 (DLD-1): > 75 µM | IC50 [1]: > 75 µM

CC1(C)CC[C@]23CC[C@]4(C)[C@H](CC[C@@H]5[C@@]6(C)CC[C@H](O[C@@H]7OC[C@@H](O)[C@H](O)[C@H]7O)C(C)(C)[C@@H]6CC[C@]54C)[C@H]2[C@@H]1OC3
IC50 (A549): > 75 µM | IC50 (DLD-1): > 75 µM | IC50 [1]: > 75 µM

CC1(C)CC[C@]23CC[C@]4(C)[C@H](CC[C@@H]5[C@@]6(C)CC[C@H](O[C@@H]7O[C@H](CO)[C@H](O)[C@H](O)[C@H]7O)C(C)(C)[C@@H]6CC[C@]54C)[C@H]2[C@@H]1OC3=O
IC50 (A549): > 75 µM | IC50 (DLD-1): > 75 µM | IC50 [1]: > 75 µM

CC1(C)CC[C@]23CC[C@]4(C)[C@H](CC[C@@H]5[C@@]6(C)CC[C@H](O[C@@H]7OC[C@@H](O)[C@H](O)[C@H]7O)C(C)(C)[C@@H]6CC[C@]54C)[C@H]2[C@@H]1OC3=O
IC50 (A549): > 75 µM | IC50 (DLD-1): > 75 µM | IC50 [1]: > 75 µM

CC1(C)CC[C@]23CC[C@]4(C)[C@H](CC[C@@H]5[C@@]6(C)CC[C@H](O[C@@H]7O[C@H](CO)[C@H](O)[C@H](O)[C@H]7O)C(C)(C)[C@@H]6CC[C@]54C)[C@H]2[C@@H]1OC3
IC50 (A549): 30 µM | IC50 (DLD-1): 40 µM | IC50 [1]: 30 µM

CC1(C)CC[C@]23CC[C@]4(C)[C@H](CC[C@@H]5[C@@]6(C)CC[C@H](O[C@H]7O[C@H](CO)[C@@H](O)[C@H](O)[C@@H]7O)C(C)(C)[C@@H]6CC[C@]54C)[C@H]2[C@@H]1OC3=O
IC50 (A549): > 75 µM | IC50 (DLD-1): > 75 µM | IC50 [1]: > 75 µM

C=C(C)[C@@H]1CC[C@]2(C(=O)O)CC[C@]3(C)[C@H](CC[C@@H]4[C@@]5(C)CC[C@H](OC(C)=O)C(C)(C)[C@@H]5CC[C@]43C)[C@@H]12
IC50 (A549): 18 µM | IC50 (DLD-1): 20 µM | IC50 [1]: 57 µM

C=C(C)[C@@H]1CC[C@]2(C(=O)O)CC[C@]3(C)[C@H](CC[C@@H]4[C@@]5(C)CC[C@H](O[C@@H]6O[C@H](CO)[C@H](O)[C@H](O)[C@H]6O)C(C)(C)[C@@H]5CC[C@]43C)[C@@H]12
IC50 (A549): > 75 µM | IC50 (DLD-1): > 75 µM | IC50 [1]: > 75 µM

C=C(C)[C@@H]1CC[C@]2(C(=O)O)CC[C@]3(C)[C@H](CC[C@@H]4[C@@]5(C)CC[C@H](O[C@@H]6OC[C@@H](O)[C@H](O)[C@H]6O)C(C)(C)[C@@H]5CC[C@]43C)[C@@H]12
IC50 (A549): 15 µM | IC50 (DLD-1): 18 µM | IC50 [1]: 20 µM

CC1(C)CC[C@]23CC[C@]4(C)[C@H](CC[C@@H]5[C@@]6(C)CC[C@H](O[C@@H]7O[C@H](CO)[C@@H](O)[C@H](O)[C@H]7O)C(C)(C)[C@@H]6CC[C@]54C)[C@H]2[C@@H]1OC3=O
IC50 (A549): > 75 µM | IC50 (DLD-1): > 75 µM | IC50 [1]: > 75 µM

C[C@@H]1O[C@H](O[C@H]2CC[C@]3(C)[C@H]4CC[C@@H]5[C@H]6[C@@H]7OC(=O)[C@@]6(CCC7(C)C)CC[C@@]5(C)[C@]4(C)CC[C@H]3C2(C)C)[C@@H](O)[C@@H](O)[C@@H]1O
IC50 (A549): > 75 µM | IC50 (DLD-1): > 75 µM | IC50 [1]: > 75 µM

C=C(C)[C@@H]1CC[C@]2(CO)CC[C@]3(C)[C@H](CC[C@@H]4[C@@]5(C)CC[C@H](O[C@@H]6O[C@H](CO)[C@@H](O)[C@H](O)[C@H]6O)C(C)(C)[C@@H]5CC[C@]43C)[C@@H]12
IC50 (A549): > 75 µM | IC50 (DLD-1): > 75 µM | IC50 [1]: > 75 µM

C=C(C)[C@@H]1CC[C@]2(CO)CC[C@]3(C)[C@H](CC[C@@H]4[C@@]5(C)CC[C@H](O[C@@H]6O[C@H](CO)[C@H](O)[C@H](O)[C@H]6O)C(C)(C)[C@@H]5CC[C@]43C)[C@@H]12
IC50 (A549): > 75 µM | IC50 (DLD-1): > 75 µM | IC50 [1]: > 75 µM

C=C(C)[C@@H]1CC[C@]2(CO)CC[C@]3(C)[C@H](CC[C@@H]4[C@@]5(C)CC[C@H](O[C@@H]6OC[C@@H](O)[C@H](O)[C@H]6O)C(C)(C)[C@@H]5CC[C@]43C)[C@@H]12
IC50 (A549): > 75 µM | IC50 (DLD-1): > 75 µM | IC50 [1]: > 75 µM

CC1(C)CC[C@]23CC[C@]4(C)[C@H](CC[C@@H]5[C@@]6(C)CC[C@H](O[C@@H]7O[C@H](CO)[C@@H](O)[C@H](O)[C@H]7O)C(C)(C)[C@@H]6CC[C@]54C)[C@H]2[C@@H]1OC3
IC50 (A549): 31 µM | IC50 (DLD-1): 40 µM | IC50 [1]: 40 µM

C[C@@H]1O[C@H](O[C@H]2CC[C@]3(C)[C@H]4CC[C@@H]5[C@H]6[C@@H]7OC[C@@]6(CCC7(C)C)CC[C@@]5(C)[C@]4(C)CC[C@H]3C2(C)C)[C@@H](O)[C@@H](O)[C@@H]1O
IC50 (A549): > 75 µM | IC50 (DLD-1): > 75 µM | IC50 [1]: > 75 µM

CC1(C)CC[C@]23CC[C@]4(C)[C@H](CC[C@@H]5[C@@]6(C)CC[C@H](O[C@H]7OC[C@H](O)[C@H](O)[C@H]7O)C(C)(C)[C@@H]6CC[C@]54C)[C@H]2[C@@H]1OC3=O
IC50 (A549): > 75 µM | IC50 (DLD-1): > 75 µM | IC50 [1]: > 75 µM

CC1(C)CC[C@]23CC[C@]4(C)[C@H](CC[C@@H]5[C@@]6(C)CC[C@H](O[C@H]7O[C@H](CO)[C@@H](O)[C@H](O)[C@@H]7O)C(C)(C)[C@@H]6CC[C@]54C)[C@H]2[C@@H]1OC3
IC50 (A549): > 75 µM | IC50 (DLD-1): > 75 µM | IC50 [1]: > 75 µM

CC1(C)CC[C@]23CC[C@]4(C)[C@H](CC[C@@H]5[C@@]6(C)CC[C@H](O)C(C)(C)[C@@H]6CC[C@]54C)[C@H]2[C@H]1OC3=O
IC50 (A549): > 75 µM | IC50 (DLD-1): > 75 µM | IC50 [1]: > 75 µM

CC1(C)CC[C@]23CC[C@]4(C)[C@H](CC[C@@H]5[C@@]6(C)CC[C@H](O)C(C)(C)[C@@H]6CC[C@]54C)[C@H]2[C@H]1OC3 [ALLOBETULIN]
IC50 (A549): > 75 µM | IC50 (DLD-1): > 75 µM | IC50 [1]: > 75 µM
